Assay [1] has as its system Polθ ATPase domain binding to ssDNA. In words: Microscale thermophoresis.
Another assay concerns Polθ-ATPase domain. Briefly: Thermal stability assay. The settings on record: 500 μM compound vs DMSO. It counts as binding.
Assay [2] concerns Polθ recruitment to ssDNA in U2OS cells. In words: Laser micro-irradiation and immunofluorescence, Polθ recruitment to ssDNA. Type of assay: cell-based, human. The settings on record: 200 μM, 24 h, U2OS POLQ KO cells expressing Myc-Polθ.
Assay [3] relates to RPE1 TP53−/−BRCA1−/− cells. Briefly: DNA fiber assay with S1 nuclease digestion. Type of assay: cell-based. The settings on record: 200 μM NVB vs vehicle. The gist of the method: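 Cells (F12, 10% FBS) seeded 24 h, pulsed with 200 μM CldU for 30 min, washed, then 100 μM IdU for 2 h with test compound (200 μM) or DMSO added alongside. CSK permeabilisation 10 min RT. Nuclei were treated with 10 U/ml S1 nuclease (pH 4.6 buffer) for 30 min at 37°C or left undigested. Agarose-plug extraction was used, and ≥200 IdU tracks were scored per treatment (Mann–Whitney).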

In assay [4] the target is Polθ ATPase domain (human) (UniProt O75417). In words: mass photometry.

Chain of Polθ ATPase domain (O75417 67-894): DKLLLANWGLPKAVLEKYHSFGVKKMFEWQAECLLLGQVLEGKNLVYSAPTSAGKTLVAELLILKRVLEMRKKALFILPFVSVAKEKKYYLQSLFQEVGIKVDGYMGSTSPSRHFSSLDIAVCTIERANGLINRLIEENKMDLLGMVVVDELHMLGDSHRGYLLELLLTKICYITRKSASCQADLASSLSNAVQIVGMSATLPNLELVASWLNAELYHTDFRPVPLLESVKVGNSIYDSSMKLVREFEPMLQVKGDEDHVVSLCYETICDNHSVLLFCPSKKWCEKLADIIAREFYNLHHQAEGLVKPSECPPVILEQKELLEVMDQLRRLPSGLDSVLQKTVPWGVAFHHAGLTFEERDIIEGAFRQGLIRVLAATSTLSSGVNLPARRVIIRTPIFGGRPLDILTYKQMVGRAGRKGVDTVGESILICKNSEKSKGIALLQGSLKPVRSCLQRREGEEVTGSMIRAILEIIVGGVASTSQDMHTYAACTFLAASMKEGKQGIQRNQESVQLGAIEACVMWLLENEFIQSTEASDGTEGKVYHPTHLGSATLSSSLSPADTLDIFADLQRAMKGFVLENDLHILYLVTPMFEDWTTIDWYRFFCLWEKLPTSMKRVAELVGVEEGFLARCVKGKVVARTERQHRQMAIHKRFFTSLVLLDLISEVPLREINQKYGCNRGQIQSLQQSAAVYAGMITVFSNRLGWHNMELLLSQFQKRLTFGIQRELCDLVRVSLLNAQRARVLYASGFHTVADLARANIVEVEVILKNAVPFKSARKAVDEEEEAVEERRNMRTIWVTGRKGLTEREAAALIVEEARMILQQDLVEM

Take `Nc1ncnc2c1ncn2[C@@H]1O[C@H](COP(=O)(O)OP(=O)(O)NP(=O)(O)O)[C@@H](O)[C@H]1O` [AMP-PNP]: the “Effect on Polθ binding to ssDNA” value in assay [1] (2000 μM AMP-PNP, MST buffer with 5 mM MgCl2) was “unable to block”.
As for `CO[C@@H]1[C@@H](OC(N)=O)[C@@H](O)[C@H](Oc2ccc3c(O)c(NC(=O)c4ccc(O)c(CC=C(C)C)c4)c(=O)oc3c2C)OC1(C)C` [NVB, Novobiocin], the “Effect on Polθ binding to ssDNA” value in assay [1] (NVB 100-2000 μM in MST buffer, 120 mM KCl) is “dose-dependent inhibition”. In the assay with Polθ-ATPase domain, the “Change in the scattering peak maximum” value was “+2 °C”. In addition, the “Polθ blocked from being recruited to damage sites” value in assay [2] was roughly 96%. The “IdU track lengths following S1 nuclease treatment” value in assay [3] was “dramatic shortening”.
Consider “Polθ ATPase domain (from UniProt O75417 67-894) (domain or fragment)”, for which, in assay [4], the stoichiometry N is 4.

In general, stoichiometry N refers to a count of units in the complex or per binding partner.

(Values after paper PMC10570058 (Nucleic Acids Research, 2023).)
